Laboratory results: ChEMBL document CHEMBL1123041, “Synthesis of new bis(aminoethanethiol) (BAT) derivatives: possible ligands for 99mTc brain imaging agents” (J Med Chem, 1985)

Key:
Rattus norvegicus [1] = experiment: Biodistribution in Sprague-Dawley rat heart 2 minutes after intravenous administration, [99mTc]/[125I] IAP ratio); assay type: ADME, organism-based; settings: in vivo
In short: (§1)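 99mTc complex and [125I]iodoantipyrine were co-injected iv into rats. Rats were killed by cardiectomy at 2 or 15 min, and organs were excised, weighed and gamma-counted in two channels with spillover correction. The ratio is 99mTc percent dose divided by 125I percent dose in the same organ, averaged over three rats. Radiochemical purity of the complexes was >95% by reversed-phase HPLC.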

Rattus norvegicus [2] = experiment: Biodistribution in Sprague-Dawley rat heart 15 minutes after intravenous administration, [99mTc]/[125I] IAP ratio); assay type: ADME, organism-based; settings: in vivo, 0.25 h; in short: as §1
Rattus norvegicus [3] = experiment: Biodistribution in Sprague-Dawley rat skin 2 minutes after intravenous administration, [99mTc]/[125I] IAP ratio); assay type: ADME, organism-based, Zone of skin; settings: in vivo; in short: as §1
Rattus norvegicus [4] = experiment: Biodistribution in Sprague-Dawley rat blood 2 minutes after intravenous administration, [99mTc]/[125I] IAP ratio); assay type: ADME, organism-based; settings: in vivo; in short: as §1
Rattus norvegicus [5] = experiment: Biodistribution in Sprague-Dawley rat stomach 2 minutes after intravenous administration, [99mTc]/[125I] IAP ratio); assay type: ADME, organism-based; settings: in vivo; in short: as §1
[6] = Partition coefficient was determined at pH 7.0.; assay type: ADME; settings: octanol/water
In short: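 99mTc-labelled BAT complex shaken with 3 g each of 1-octanol and 0.1 M phosphate buffer (pH 7.0), vortexed 3 min at room temperature, centrifuged 5 min. Two 0.5 g samples per layer counted in a well counter; PC = cpm/g octanol over cpm/g buffer. Octanol layer repartitioned until values were consistent; usually repeated three times.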

Rattus norvegicus [7] = experiment: Biodistribution in Sprague-Dawley rat blood 15 minutes after intravenous administration, [99mTc]/[125I] IAP ratio); assay type: ADME, organism-based; settings: in vivo, 0.25 h; in short: as §1
Rattus norvegicus [8] = experiment: Biodistribution in Sprague-Dawley rat small intestine 2 minutes after intravenous administration, [99mTc]/[125I] IAP ratio); assay type: ADME, organism-based; settings: in vivo; in short: as §1
Rattus norvegicus [9] = experiment: Biodistribution in Sprague-Dawley rat spleen 2 minutes after intravenous administration, [99mTc]/[125I] IAP ratio); assay type: ADME, organism-based; settings: in vivo; in short: as §1
Rattus norvegicus [10] = experiment: Biodistribution in Sprague-Dawley rat liver 2 minutes after intravenous administration, [99mTc]/[125I] IAP ratio); assay type: ADME, organism-based; settings: in vivo; in short: as §1
Rattus norvegicus [11] = experiment: Biodistribution in Sprague-Dawley rat skin 15 minutes after intravenous administration, [99mTc]/[125I] IAP ratio); assay type: ADME, organism-based, Zone of skin; settings: in vivo, 0.25 h; in short: as §1
Rattus norvegicus [12] = experiment: Biodistribution in Sprague-Dawley rat kidneys(2) 15 minutes after intravenous administration, [99mTc]/[125I] IAP ratio); assay type: ADME, organism-based, Kidney; settings: in vivo, 0.25 h; in short: as §1
Rattus norvegicus [13] = experiment: Biodistribution in Sprague-Dawley rat lungs(2) 15 minutes after intravenous administration, [99mTc]/[125I] IAP ratio); assay type: ADME, organism-based, Lung; settings: in vivo, 0.25 h; in short: as §1
Homo sapiens = organism: Homo sapiens; experiment: The human serum protein binding activity was determined; assay type: functional
In short: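 Equilibrium dialysis: 0.4 mL pooled human serum against 0.4 mL 0.15 M phosphate buffer pH 7.4 containing 99mTc complex (~0.025 μCi), rotated 18 h at 37 °C. Both sides weighed and counted; percent free = buffer/serum radioactivity concentration ratio × 100. Membrane counted afterwards to check membrane binding.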

Rattus norvegicus [14] = experiment: Biodistribution in Sprague-Dawley rat liver 15 minutes after intravenous administration, [99mTc]/[125I] IAP ratio); assay type: ADME, organism-based; settings: in vivo, 0.25 h; in short: as §1
Rattus norvegicus [15] = experiment: Biodistribution in Sprague-Dawley rat thyroid 15 minutes after intravenous administration, [99mTc]/[125I] IAP ratio); assay type: ADME, organism-based, Thyroid gland; settings: in vivo, 0.25 h; in short: as §1
Rattus norvegicus [16] = experiment: Biodistribution in Sprague-Dawley rat brain 15 minutes after intravenous administration, [99mTc]/[125I] IAP ratio); assay type: ADME, organism-based; settings: in vivo, 0.25 h; in short: as §1
Rattus norvegicus [17] = experiment: Biodistribution in Sprague-Dawley rat spleen 15 minutes after intravenous administration, [99mTc]/[125I] IAP ratio); assay type: ADME, organism-based; settings: in vivo, 0.25 h; in short: as §1
Rattus norvegicus [18] = experiment: Biodistribution in Sprague-Dawley rat muscle 2 minutes after intravenous administration, [99mTc]/[125I] IAP ratio); assay type: ADME, organism-based, Muscle tissue; settings: in vivo; in short: as §1
Rattus norvegicus [19] = experiment: Biodistribution in Sprague-Dawley rat stomach 15 minutes after intravenous administration, [99mTc]/[125I] IAP ratio); assay type: ADME, organism-based; settings: in vivo, 0.25 h; in short: as §1
Rattus norvegicus [20] = experiment: Biodistribution in Sprague-Dawley rat muscle 15 minutes after intravenous administration, [99mTc]/[125I] IAP ratio); assay type: ADME, organism-based, Muscle tissue; settings: in vivo, 0.25 h; in short: as §1
Rattus norvegicus [21] = experiment: Biodistribution in Sprague-Dawley rat kidneys(2) 2 minutes after intravenous administration, [99mTc]/[125I] IAP ratio); assay type: ADME, organism-based, Kidney; settings: in vivo; in short: as §1
Rattus norvegicus [22] = experiment: Biodistribution in Sprague-Dawley rat small intestine 15 minutes after intravenous administration, [99mTc]/[125I] IAP ratio); assay type: ADME, organism-based; settings: in vivo, 0.25 h; in short: as §1
Rattus norvegicus [23] = experiment: Biodistribution in Sprague-Dawley rat brain 2 minutes after intravenous administration, [99mTc]/[125I] IAP ratio); assay type: ADME, organism-based; settings: in vivo; in short: as §1
Rattus norvegicus [24] = experiment: Biodistribution in Sprague-Dawley rat thyroid 2 minutes after intravenous administration, [99mTc]/[125I] IAP ratio); assay type: ADME, organism-based, Thyroid gland; settings: in vivo; in short: as §1
Rattus norvegicus [25] = experiment: Biodistribution in Sprague-Dawley rat lungs(2) 2 minutes after intravenous administration, [99mTc]/[125I] IAP ratio); assay type: ADME, organism-based, Lung; settings: in vivo; in short: as §1
Rattus norvegicus [26] = experiment: Biodistribution in Sprague-Dawley rat brain 2 minutes after intravenous administration.; assay type: ADME, organism-based; settings: in vivo
In short: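 Rats received the 99mTc complex iv together with [125I]iodoantipyrine as internal reference and were killed by cardiectomy. Brain was excised, weighed and gamma-counted. Percent dose/organ was obtained by comparing tissue activity with diluted aliquots of the injected dose, averaged over three rats. Radiochemical purity of the complexes was >95% by HPLC.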

| Dose (Rattus norvegicus [1]) | Dose (Rattus norvegicus [2]) | Dose (Rattus norvegicus [3]) | Dose (Rattus norvegicus [4]) | Dose (Rattus norvegicus [5]) | Partition coefficient [6] | Dose (Rattus norvegicus [7]) | Dose (Rattus norvegicus [8]) | Dose (Rattus norvegicus [9]) | Dose (Rattus norvegicus [10]) | Dose (Rattus norvegicus [11]) | Dose (Rattus norvegicus [12]) | Dose (Rattus norvegicus [13]) | Free (Homo sapiens) | Dose (Rattus norvegicus [14]) | Dose (Rattus norvegicus [15]) | Dose (Rattus norvegicus [16]) | Dose (Rattus norvegicus [17]) | Dose (Rattus norvegicus [18]) | Dose (Rattus norvegicus [19]) | Structure (SMILES) | other results |
| --- | --- | --- | --- | --- | --- | --- | --- | --- | --- | --- | --- | --- | --- | --- | --- | --- | --- | --- | --- | --- | --- |
| 4.46% | 0.395% | 5.21% | 7.81% | 1.07% | 260 | 2.56% | 4.47% | 0.149% | 11.9% | 11.8% | 1.1% | 0.877% | 23.4% | 17.4% | 0.063% | 0.297% | 0.197% | 7.09% | 3.16% | COc1ccccc1C(CNCC(C)(C)S)NCC(C)(C)S (configuration not stated) | Dose (Rattus norvegicus [20]): 15.1%; Dose (Rattus norvegicus [21]): 3.23%; Dose (Rattus norvegicus [22]): 12.5%; Dose (Rattus norvegicus [23]): 2.3%; Dose (Rattus norvegicus [24]): 0.292%; Dose (Rattus norvegicus [25]): 5.49% |
| 3.31% | 0.441% | 7.45% | 14.5% | 1.61% | 248 | 4.77% | 6.24% | 0.407% | 29% | 8.17% | 1.73% | 1.52% | 14.7% | 25.4% | 0.057% | 0.229% | 0.323% | 8.66% | 5.46% | CC(C)(S)CNCC(NCC(C)(C)S)c1ccccc1O (configuration not stated) | Dose (Rattus norvegicus [26]): 0.408%; Dose (Rattus norvegicus [20]): 12.4%; Dose (Rattus norvegicus [21]): 4.75%; Dose (Rattus norvegicus [22]): 18.2%; Dose (Rattus norvegicus [24]): 0.189%; Dose (Rattus norvegicus [25]): 4.94% |
